Series [1] can be described thus: Cytotoxicity against mouse RAW264.7 cells assessed as cell viability at <10 uM after 16 hrs by MTT assay. The note with it: read-out: Activity. The series is classed as cell-based. In outline:
(§1)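 RAW 264.7 cells grown in RPMI 1640 with 10% FBS, 2 mM L-glutamine, penicillin/streptomycin. Seeded at 5 × 10⁵ cells/mL in 96-well plates and co-treated with LPS (100 ng/mL), IFN-γ (100 units/mL) and samples in DMSO (0.2% final) for 16 h at 37 °C. MTT (200 μg/mL) added for a further 4 h. Formazan dissolved in DMSO, A540 read, compared with nontreated cells.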

Series [2] has as its system RAW264.7. Kind of series: Inhibition of LPS/IFN-gamma-induced NO production in mouse RAW264.7 cells after 16 hrs. The series is classed as functional, cell-based. Conditions: RAW264.7, 16 h. The method in brief: (§2)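 RAW 264.7 macrophages in RPMI 1640 with 10% FBS, 2 mM L-glutamine, penicillin/streptomycin, seeded at 5 × 10⁵ cells/mL. After 1 h, stimulated with LPS (100 ng/mL) plus IFN-γ (100 units/mL) and samples in DMSO (0.2% final) for 16 h at 37 °C. Supernatant nitrite measured by Griess assay at 570 nm against NaNO₂ standards. Inhibition rate taken relative to LPS/IFN-only wells.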

The test system of series [3] is RAW264.7. Kind of series: Cytotoxicity against mouse RAW264.7 cells assessed as cell viability at 20 uM after 16 hrs by MTT assay. The series is classed as cell-based. Conditions: raw264.7, 16 h. The method in brief:
as §1

Series [4] can be described thus: Cytotoxicity against mouse RAW264.7 cells assessed as cell viability at 200 uM after 16 hrs by MTT assay. The note with it: read-out: Activity. The series is classed as cell-based. In outline:
as §1

Series [5] relates to RAW264.7. Kind of series: Inhibition of LPS/IFN-gamma-induced NO production in mouse RAW264.7 cells at non cytotoxic concentration after 16 hrs. The series is classed as functional. The method in brief:
as §2

Series [6] deals with RAW264.7. Kind of series: Cytotoxicity against mouse RAW264.7 cells after 16 hrs by MTT assay. The series is classed as cell-based. Conditions: raw264.7, 16 h. The method in brief:
as §1

Series [7] can be described thus: Cytotoxicity against mouse RAW264.7 cells assessed as cell viability at 2 uM after 16 hrs by MTT assay. The note with it: read-out: Activity. The series is classed as cell-based. The method in brief: as §1

Regarding `COc1cc(O)c(CC(O)C(C)(C)OC)c(O)c1C(=O)/C=C/c1ccc(O)cc1` (racemic), in series [1], the viability at 16 h was > 95%. Besides, the IC50 in the series on RAW264.7 [2] turned out to be 6.5 µM.
Regarding `COc1cc(O)c(CC=C(C)C)c(O)c1C(=O)CCc1ccc(O)cc1` [DIHYDROXANTHOHUMOL], the Activity entry in the series on RAW264.7 [3] is “Non-toxic”. Moreover, in series [1], the viability at 16 h was > 95%. It took 23 µM to reach half-maximal inhibition in the series on RAW264.7 [2] (IC50).
Take `CC(C)=CCC1(CC=C(C)C)C(=O)C(O)=C(O)C1=O` [HULUPINIC ACID]: in the series on RAW264.7 [2], the concentration for half-maximal inhibition (IC50) is > 100 µM. Also, the viability at 16 h, 200 µM in series [4] is > 95%.
Consider `CC(C)=CCC1=C2OC(C)(C)C=CC2(CC=C(C)C)C(=O)C(C(=O)CC(C)C)=C1O` (centres undefined) [LUPULONE A], for which, in the series with RAW264.7 [2], the IC50 is 20 µM. Moreover, the “inhibition (INH)” value in the series on RAW264.7 [5] is listed as <40%. In addition, in the series with RAW264.7 [6], the Activity entry is given as “Toxic”.
Compound `CC(C)=CCC1=C2OC(C)(C)C=CC2(CC=C(C)C)C(=O)C(C(=O)C(C)C)=C1O` (centres undefined) [LUPULONE B] displayed an IC50 with RAW264.7 [2] of 14 µM. Besides, in the series with RAW264.7 [5], the “inhibition (INH)” value is listed as <40%. For the same compound, the Activity entry in the series with RAW264.7 [6] is on record as “Toxic”.
On the same counts, the results for `CC(C)=CCC1(CC=C(C)C)C(=O)C2=C(OC(C(C)(C)O)C2)C(C(=O)CC(C)C)=C1O` (centres undefined) [LUPULONE C] are 63 µM, <40% and “Toxic”.
On to `CC(C)=CCC1=C2OC(C(C)(C)O)CC2(CC=C(C)C)C(=O)C(C(=O)CC(C)C)=C1O` (centres undefined) [LUPULONE D], for which it took 11 µM to reach half-maximal inhibition with RAW264.7 [2] (IC50). In addition, the “inhibition (INH)” value in the series on RAW264.7 [5] is given as <40%. Further, the Activity result in the series on RAW264.7 [6] is reported as “Toxic”. Also, the viability at 16 h, 2 µM in series [7] was < 95%.
On the same counts, the results for `CC(C)=CCC1=C2OC(C(C)(C)O)CC2(CC=C(C)C)C(=O)C(C(=O)C(C)C)=C1O` (centres undefined) [LUPULONE E] are 15 µM, <40%, “Toxic” and < 95%.
As to `CC(C)C(=O)c1c(O)ccc2c1OC(C(C)(C)O)C2` (centres undefined) [LUPULONE F], the IC50 in the series on RAW264.7 [2] was > 100 µM.
Consider `CC(C)=CCC1=C(O)C(C(=O)CC(C)C)=C(O)C(CC=C(C)C)(CC=C(C)C)C1=O` [LUPULONE], for which the IC50 in the series with RAW264.7 [2] is 17 µM. In addition, the “inhibition (INH)” value in the series with RAW264.7 [5] is given as <40%. Moreover, the Activity result with RAW264.7 [6] is “Toxic”.
In the case of `COc1cc2c(c(O)c1C(=O)/C=C/c1ccc(O)cc1)CC(O)C(C)(C)O2` (centres undefined) [XANTHOHUMOL B], the viability at 16 h in series [1] was > 95%. For the same compound, half-maximal inhibition with RAW264.7 [2] (IC50) required 5.6 µM.
On the same counts, the results for `C=C(C)C(O)Cc1c(O)cc(OC)c(C(=O)/C=C/c2ccc(O)cc2)c1O` (centres undefined) [XANTHOHUMOL D] are > 95% and 9.4 µM.
The like results for `COc1cc(O)c(CC=C(C)C)c(O)c1C(=O)/C=C/c1ccc(O)cc1` [XANTHOHUMOL] were, in that order, > 95% and 8.3 µM.

For the origin of these results see ChEMBL document CHEMBL1142561, “Prenylflavonoids and phloroglucinol derivatives from hops (Humulus lupulus)” (J Nat Prod, 2005).
